Measured values of several laboratories.
Target: Ephrin type-A receptor 4 (EPHA4, Homo sapiens, UniProt P54764)

For `Cn1cc(-c2cccc(N3CCc4c(sc5c4CC(C)(C)C5)C3=O)c2CO)cc(Nc2ccncn2)c1=O`, the inhibition was 3% (enzyme activity; inhibitor; 1 µM).
For `Cn1cncc1[C@](O)(COc1ccc(C#N)cc1-c1ccc(OC(F)(F)F)cc1)c1ccc(C#N)cc1`, the remaining binding was 100% (cell-free assay; competition with immobilised ligand; 1 µM).
With `COc1cc(Nc2ncc(F)c(Nc3ccc4c(n3)NC(=O)C(C)(C)O4)n2)cc(OC)c1OC` the inhibition was 69% (binding; competition with immobilised ligand; 10 µM).
`COc1ncccc1-c1cnn2ccc(N3CCN(C(=O)OC(C)C)CC3)nc12` has a remaining binding of 100% (binding; competition with immobilised ligand; 1 µM).
`Cn1cc(-c2cc(F)cc(N3CCn4c(cc5c4CCCC5)C3=O)c2CO)cc(Nc2ccc(N3CCN(C4COC4)CC3)cn2)c1=O` has an inhibition of 12% (enzyme activity; inhibitor; 0.1 µM).
For `O=c1[nH]c2ccccc2n1C1CCN(Cc2ccc(-c3[nH]c4cc5ncnc5cc4nc3-c3ccccc3)cc2)CC1`, the remaining signal was 97.1% (cell-free assay; 0.5 µM).
`Cc1nn(C)cc1-c1nc2c(N3CCN(Cc4ccc(Cl)cc4)CC3)c(Cl)cnc2[nH]1` gave a remaining binding of 100% (binding; competition with immobilised ligand; 1 µM).
The remaining activity of `CC(C)(C)c1cc(C=C(C#N)C#N)cc(Br)c1O` is reported as 94.7% (enzyme activity; inhibitor; 0.5 µM).
With `Nc1ncc(-c2nc(N3CCOCC3)nc(N3CCOCC3)n2)c(C(F)F)n1` the remaining binding was 94% (cell-free assay; competition with immobilised ligand; 10 µM).
